Measurements pooled from the literature.
Lines come from different studies, so protocols differ.
PIK3CA M1043I: Phosphatidylinositol 4,5-bisphosphate 3-kinase catalytic subunit alpha isoform (PIK3CA, Homo sapiens, UniProt P42336, M1043I)
PIK3CA: Phosphatidylinositol 4,5-bisphosphate 3-kinase catalytic subunit alpha isoform (PIK3CA, Homo sapiens, UniProt P42336)
PIK3CA H1047L: Phosphatidylinositol 4,5-bisphosphate 3-kinase catalytic subunit alpha isoform (PIK3CA, Homo sapiens, UniProt P42336, H1047L)
PIK3CA C420R: Phosphatidylinositol 4,5-bisphosphate 3-kinase catalytic subunit alpha isoform (PIK3CA, Homo sapiens, UniProt P42336, C420R)
PIK3CA I800L: Phosphatidylinositol 4,5-bisphosphate 3-kinase catalytic subunit alpha isoform (PIK3CA, Homo sapiens, UniProt P42336, I800L)
PIK3CA E542K: Phosphatidylinositol 4,5-bisphosphate 3-kinase catalytic subunit alpha isoform (PIK3CA, Homo sapiens, UniProt P42336, E542K)
PIK3CA E545A: Phosphatidylinositol 4,5-bisphosphate 3-kinase catalytic subunit alpha isoform (PIK3CA, Homo sapiens, UniProt P42336, E545A)
PIK3CA Q546K: Phosphatidylinositol 4,5-bisphosphate 3-kinase catalytic subunit alpha isoform (PIK3CA, Homo sapiens, UniProt P42336, Q546K)

Structure (SMILES) | target | read-out | technique | concentration | remaining binding
FC(F)(F)c1ccc2c(c1)nc(-c1cccnc1)n2C1CC1 | PIK3CA M1043I | cell-free assay | competition with immobilised ligand | 1 µM | 100%
Cc1cnn2ncc(-c3ccnc(N(C)C)n3)c2c1 | PIK3CA | binding |  | 1 µM | 100%
COc1cnc(Nc2cccc(S(N)(=O)=O)c2)nc1N1CCN(c2ccccc2)CC1 | PIK3CA H1047L | binding | competition with immobilised ligand | 1 µM | 81%
O=C(Nc1c[nH]nc1C(=O)NC1CCNCC1)c1cc(F)cc(F)c1 | PIK3CA C420R | binding | competition with immobilised ligand | 1 µM | 100%
C[C@@H]1CN(c2cc(-c3n[nH]c4ccc(OC5(C)CC5)cc34)ncn2)C[C@H](C)O1 | PIK3CA C420R | cell-free assay | competition with immobilised ligand | 0.1 µM | 72%
O=C(c1ccc(Nc2ncc(Cl)c(-c3ccc(Cl)s3)n2)cc1)N1CCC(N2CCCC2)CC1 | PIK3CA I800L | binding | competition with immobilised ligand | 1 µM | 92%
N[C@H]1CCN(c2nccc(-c3cnn4ncccc34)n2)C1 | PIK3CA E542K | binding |  | 1 µM | 83%
O=C(NCCCN1CCOCC1)c1ccc(Nc2nccc(-c3cc4ccccc4s3)n2)cc1 | Phosphatidylinositol 4,5-bisphosphate 3-kinase catalytic subunit alpha isoform (PIK3CA, Homo sapiens, UniProt P42336, H1047Y) | binding | competition with immobilised ligand | 1 µM | 73%
F[C@@H]1CCN(c2nccc(-c3cnn4ncccc34)n2)C1 | PIK3CA E545A | binding |  | 1 µM | 92%
COc1ncc2cc3ccccc3nc2c1C#N | PIK3CA C420R | cell-free assay | competition with immobilised ligand | 5 µM | 78%
CN(CCCC(F)(F)F)c1nccc(-c2cnn3ncccc23)n1 | PIK3CA Q546K | binding |  | 1 µM | 69%
O=S(=O)(NC1CCC(c2cc(F)ccc2F)(S(=O)(=O)c2ccc(Cl)cc2)CC1)C(F)(F)F (stereo not drawn) | PIK3CA E542K | cell-free assay | competition with immobilised ligand | 1 µM | 100%
Nc1ncc2c(n1)-c1c([nH]c3ccc(C#CC4CC4)cc13)CCCC2 | PIK3CA | binding | competition with immobilised ligand | 1 µM | 90%
O=C(O)c1cc(-c2ccc(C3CCNCC3)cc2)c2ccc(-c3ccc(C(F)(F)F)cc3)cc2c1 | PIK3CA M1043I | cell-free assay | competition with immobilised ligand | 1 µM | 100%
CNC(=O)[C@@H]1CC[C@@H](n2c(-c3ccc4cnccc4c3)nc3ccc(C(=O)NCc4cccc(C(N)=O)c4)cc32)C1 | PIK3CA H1047L | binding | competition with immobilised ligand | 1 µM | 100%
Cc1c(C(=O)O)cc(-c2ccc(C3CCNCC3)cc2)c2ccc(-c3ccc(C(F)(F)F)cc3)cc12 | PIK3CA I800L | cell-free assay | competition with immobilised ligand | 1 µM | 100%
Cc1cnc(Nc2ccc(C(=O)N3CCC(N4CCCC4)CC3)cc2)nc1-c1cc2ccccc2s1 | PIK3CA | binding | competition with immobilised ligand | 1 µM | 97%

Structure (SMILES) | target | read-out | technique | concentration | remaining binding
O=C(NCC1CCOCC1)c1n[nH]cc1NC(=O)c1c(F)cccc1F | PIK3CA C420R | binding | competition with immobilised ligand | 1 µM | 100%
CCN1CCN(Cc2ccc(C(=O)Nc3ccc(C)c(Oc4ccc5c(c4)CC(=O)N5)c3)cc2C(F)(F)F)CC1 | PIK3CA M1043I | binding | competition with immobilised ligand | 1 µM | 100%
COc1cnc(Nc2cccc(S(N)(=O)=O)c2)nc1N1CCN(c2ccccc2)C(=O)C1 | PIK3CA H1047L | binding | competition with immobilised ligand | 1 µM | 90%
c1cnn2ncc(-c3ccnc(N4CCC45COC5)n3)c2c1 | PIK3CA H1047L | binding |  | 1 µM | 62%
O=C(c1ccc(Nc2nccc(-c3cc4ccccc4s3)n2)cc1)N1CCC(N2CCCC2)CC1 | PIK3CA E542K | binding | competition with immobilised ligand | 1 µM | 99%
CN1CCN(c2ccc(Nc3nccc(-c4cccc([N+](=O)[O-])c4)n3)cc2C(F)(F)F)CC1 | PIK3CA H1047L | binding |  | 10 µM | 4.8%
C[C@@H](c1ccc(-n2cnc3c(N)ncnc32)cc1)N1CCc2nn(C)c(Cc3ccccc3)c2C1=O | PIK3CA M1043I | binding | competition with immobilised ligand | 0.1 µM | 89%
CN1CCN(c2ccc(Nc3nccc(-c4ccccc4)n3)cc2C(F)(F)F)CC1 | Phosphatidylinositol 4,5-bisphosphate 3-kinase catalytic subunit alpha isoform (PIK3CA, Homo sapiens, UniProt P42336, E545K) | binding |  | 10 µM | 68%
c1cncc(-c2cccc(Nc3nccc(NC4CCCCC4)n3)c2)c1 | PIK3CA I800L | binding | competition with immobilised ligand | 10 µM | 77%
C[C@@H]1CCN(c2nccc(-c3cnn4ncccc34)n2)C1 | PIK3CA Q546K | binding |  | 1 µM | 79%
CCC(=O)N[C@H]1CC[C@@H](C(=O)N(C)c2ccc(-c3nc4ccccc4o3)cc2)C1 | PIK3CA C420R | cell-free assay | competition with immobilised ligand | 1 µM | 92%
C=CC(=O)N1CCC(C(=O)NCC(=O)N2CCN(c3nc(-c4cnc(N)nc4C(F)F)nc(N4CCOCC4)n3)CC2)CC1 | PIK3CA H1047L | binding | competition with immobilised ligand | 1 µM | 0.45%
CN(C)C(=O)Cn1cc(-c2nc([C@@](C)(c3ccc(-c4cnc(N)nc4)cc3)C3CC3)no2)cn1 | PIK3CA E542K | cell-free assay | competition with immobilised ligand | 1 µM | 79%
O=C(NCCCN1CCOCC1)c1ccc(Nc2ncc(Cl)c(-c3ccc(Cl)s3)n2)cc1 | PIK3CA H1047L | binding | competition with immobilised ligand | 1 µM | 100%
C[C@@]1(Cc2ccc(C#N)cc2)C(=O)N(c2cc(Cl)cc(Cl)c2)c2ncc(C(=O)NC3(c4nc(C5CCC5)no4)CC3)n21 | PIK3CA E545A | cell-free assay | competition with immobilised ligand | 1 µM | 100%
CN(C)c1ncc(F)c(-c2cnn3ncccc23)n1 | PIK3CA Q546K | binding |  | 1 µM | 86%
